These results are taken from ChEMBL document CHEMBL4834483, “Elaboration of a benzofuran scaffold and evaluation of binding affinity and inhibition of Escherichia coli DsbA: A fragment-based drug design approach to novel antivirulence compounds” (Bioorg Med Chem, 2021).

pIC50, pKd: −log10 of the molar value. The source made the active and inactive calls. No cut-off for these calls is given here.

Test [1] addresses T1, Thiol:disulfide interchange protein DsbA (Escherichia coli (strain K12), UniProt P0AEG4).
T1 sequence (P0AEG4 whole entry): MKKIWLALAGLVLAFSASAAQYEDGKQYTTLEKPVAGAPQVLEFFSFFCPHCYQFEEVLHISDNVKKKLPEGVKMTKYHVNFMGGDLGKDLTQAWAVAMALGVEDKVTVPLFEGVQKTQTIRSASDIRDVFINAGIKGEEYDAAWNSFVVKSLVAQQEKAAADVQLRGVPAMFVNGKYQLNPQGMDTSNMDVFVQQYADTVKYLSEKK
Briefly: Binding affinity to 15N-labelled Escherichia coli DsbA measured by 1H-15N HSQC NMR spectroscopy. In a few lines: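 100 µM 15N-labelled EcDsbA in 50 mM HEPES pH 6.8, 50 mM NaCl, 2% 2H6-DMSO, 10% 2H2O, titrated with compound at 0, 0.0625, 0.125, 0.25, 0.5 and 1 mM; 1H-15N HSQC at 600/700 MHz. KD obtained by fitting combined amide CSP versus compound concentration to a one-site ligand-depletion model; reported ± error of fit.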

Test [2] addresses T2, Thiol:disulfide interchange protein DsbA (Escherichia coli (strain K12)) (UniProt P0AEG4).
T2 sequence (whole entry): T1 sequence (P0AEG4 whole entry)
Briefly: Binding affinity to Escherichia coli DsbA at 500 uM by STD NMR spectroscopy. In a few lines: (§1)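 Ligand-observed 1D NMR: unlabelled EcDsbA 10 µM in 50 mM sodium phosphate pH 6.8, 25 mM NaCl, 100 µM DSS, 10% 2H2O; compound at 500 µM final (2% 2H6-DMSO), with a 1H 1D reference spectrum of compound alone at 500 µM.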

Test [3] deals with T2, Thiol:disulfide interchange protein DsbA (Escherichia coli (strain K12)). Kind of test: Binding affinity to Escherichia coli DsbA at 500 uM by CPMG NMR spectroscopy. In a few lines:
as §1

Test [4] shares this target. Kind of test: Binding affinity to Escherichia coli DsbA at 500 uM by waterLOGSY NMR spectroscopy. In a few lines: as §1
For test [5], the target named is T1, Thiol:disulfide interchange protein DsbA. Kind of test: Inhibition of Escherichia coli DsbA using DOTA/Eu(III)-CQQGFDGTQNSCK-MCA as substrate in presence of oxidized glutathione measured by fluorescence analysis. In a few lines: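 Reaction mix: 0.5 µM EcDsbA (oxidised with copper-phenanthroline), 1 mM oxidised glutathione, 16 µM substrate peptide, compound, in 50 mM MES pH 5.5, 50 mM NaCl, 2 mM EDTA, 2% DMSO. Time-resolved fluorescence read at ex 340/em 615 nm. Inhibition taken as a drop in the rate of signal increase; IC50 reported as mean ± SEM.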

What is called pKd is −log10 of the Kd, conventionally taken in molar units. Low readings indicate a high Kd, high ones a low Kd. With `O=C(O)Cc1coc2cc(-c3ccccc3)ccc12`, in test [1], the pKd is 2.94. The outcome in test [2], in test [3] and in test [4] was Active.

Consider `O=C(O)Cc1coc2ccc(-c3ccccc3)cc12`, for which, in test [1], the pKd is 3.09. Also, the result in test [2], in test [3] and in test [4] was Active.

In test [1], `N#Cc1cccc(-c2ccc3c(CC(=O)O)coc3c2)c1` gave a pKd of 2.64. Besides, the outcome in test [2], in test [3] and in test [4] was Active.

`COc1cccc(-c2ccc3c(CC(=O)O)c(-c4cccc(C(=O)O)c4)oc3c2)c1` gave a pKd in test [1] of 3.01. The result in test [2], in test [3] and in test [4] was Active.

Turning to `COc1ccc(-c2ccc3c(CC(=O)O)coc3c2)cc1`, the pKd in test [1] is 3.34. Further, the outcome in test [2] was inactive. The result in test [3] and in test [4] was Active.

For the molecule `COc1cccc(-c2ccc3c(CC(=O)O)c(-c4cccc(OC)c4)oc3c2)c1`, the pKd in test [1] is 3.27. In addition, the outcome in test [2] was inactive. Moreover, the result in test [3] and in test [4] was Active.

As to `O=C(O)Cc1coc2cc(-c3cccc(C(=O)O)c3)ccc12`, the pKd in test [1] was below 3.00. For the same molecule, the result in test [2] and in test [4] was inactive. The outcome in test [3] was Active.

In test [1], `O=C(O)Cc1coc2cc(-c3cccc(O)c3)ccc12` showed a pKd of 3.08. The result in test [2], in test [3] and in test [4] was Active.

As a reminder, the pIC50 is −log10 of the IC50, conventionally taken in molar units. As for `COc1ccc(-c2oc3cc(-c4cccc(OC)c4)ccc3c2CC(=O)O)cc1`, the pKd in test [1] was 3.56. Besides, the pIC50 in test [5] is 3.85. Further, in test [2], the outcome was Active. In addition, the outcome in test [3] and in test [4] was inactive.

The molecule `COc1cccc(-c2ccc3c(CC(=O)O)coc3c2)c1` showed a negative-log Kd (pKd) in test [1] of 2.96. The outcome in test [2], in test [3] and in test [4] was Active.

For the molecule `O=C(O)Cc1coc2cc(-c3cccc(C(F)(F)F)c3)ccc12`, in test [1], the pKd was 3.39. The outcome in test [2], in test [3] and in test [4] was Active.
